# Compound activity: PubChem, Broad Institute
# FGF22 binding – shifts melting point of recombinant human FGF22; AID 651658; Q9HCT0; activity (Tm shift, normalised), % at 9.99 µM; 340,000 compounds, 1.5% hits; recombinant FGF22 thermal shift, SYPRO orange fluorescence; percent of sucrose octasulfate shift, DMSO zero;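 active means mean Tm shift, scaled 0 neutral to 100 positive control, at about 1.3% or above, every replicate too, limit read from the data; inconclusive means no clear call, values can overlap the other calls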
# Target sequence (Q9HCT0 whole entry, looked up): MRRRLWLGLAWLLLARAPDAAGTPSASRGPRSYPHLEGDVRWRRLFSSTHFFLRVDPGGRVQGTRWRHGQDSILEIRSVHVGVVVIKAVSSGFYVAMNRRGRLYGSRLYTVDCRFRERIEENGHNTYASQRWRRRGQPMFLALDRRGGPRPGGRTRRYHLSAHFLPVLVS
# SIRT5 inh – inhibitors of human sirtuin-5 desuccinylase. Q9NXA8. Purified SirT5, succinyl-peptide AMC, trypsin-coupled fluorescence. inhibition, % at 15 µM. 330,000 compounds, 1.1% hits. AID 652115; in the data active means inhibition above about 15%; inconclusive means no clear call, values can overlap the other calls
# Target sequence (Q9NXA8 whole entry, looked up): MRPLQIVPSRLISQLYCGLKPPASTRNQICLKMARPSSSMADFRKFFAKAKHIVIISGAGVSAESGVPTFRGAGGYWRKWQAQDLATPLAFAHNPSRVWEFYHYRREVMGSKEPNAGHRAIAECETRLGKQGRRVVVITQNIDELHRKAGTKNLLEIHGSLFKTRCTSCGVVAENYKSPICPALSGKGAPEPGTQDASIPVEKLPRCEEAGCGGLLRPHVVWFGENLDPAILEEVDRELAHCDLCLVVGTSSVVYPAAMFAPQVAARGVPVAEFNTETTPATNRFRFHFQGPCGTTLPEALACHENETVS
# FN deposition inh – fibronectin deposition inhibition; AH1F fibroblasts, Alexa488-fibronectin deposition fluorescence, overnight; inhibition, % at 12.6 µM; 350,000 compounds, 0.086% hits; AID 743247;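 active means mean inhibition across replicates of 30% or more, regardless of how many single replicates reach that level; inconclusive means mean under 30% yet at least half of replicates reach 30%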
#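 Measured by – fluorescence 485/525 nm · System – AH1F fibroblast monolayer, labelled fibronectin deposition · Amount – 10000 cells per well · Buffer or medium – serum-reduced DMEM (2% serum) · Doses – single dose, pinned · Also added – fluorescent fibronectin at 24 nM final · Schedule – 1 h cell attachment, overnight exposure to compound and label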
# XiGFP reactiv – X-chromosome reactivation activator | XiGFP mouse fibroblasts, % GFP-positive cells imaging, 3 d; cells co-treated with 5-aza-dC sensitizer; scaled so ellipticine positive control = 100% | activation, % at 7.58 µM | 360,000 compounds, 0.055% hits | AID 743238;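 active means mean normalized replicate activation at least 10% and every replicate at or above 10%; inconclusive means only one of the two criteria met; inactive means mean below 10% and not all replicates reach 10%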
#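 System: SV40-immortalized XiGFP fibroblast cells, line 68-5-11 / Incubation: 3-day compound exposure, then 15 min fixation at room temperature / Compound: single concentration per compound, delivered by pin transfer / Buffer or medium: DMEM plus 5-aza-dC sensitizer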
# ARNT-TACC3 inh – ARNT/TACC3 interaction disruption; 390,000 compounds, 0.66% hits; inhibition, % at 9.99 µM; Q9Y6A5; AlphaScreen His-ARNT PAS-B/GST-TACC3 binding, luminescence; TACC3 fragment carries E629A point mutation;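 active means mean inhibition of replicates at least 50% and at least half of replicates each reaching 50%; inconclusive means half or more replicates reach 50% but mean below 50%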
# DENV2 CPE – inhibitors of DENV2 cytopathic effect; CPE inhibition, % at 9.99 µM; DENV2-infected cells, cytopathic effect rescue, plate reader; 350,000 compounds, 1.7% hits; AID 651640; in the data active means CPE inhibition above about 20%, passing the limit was not always enough; inconclusive means no clear call, values can overlap the other calls; tested in BHK-21 cells
# ARNT Alpha ctr-1 – counter-screen for ARNT/TACC3 inhibitors: AlphaScreen artifacts; shares compounds with ARNT-TACC3 inh; His-ARNT PASB-GST AlphaScreen artifact counter-screen, luminescence; AC50, µM (top dose mostly 68 µM); 1,200 compounds, 50% hits;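 active means every separate test run was called active for a drop in luminescence, with AC50 within twice the top valid dose, actives reach about 71 µM in these data; inconclusive means the separate test runs disagree in their calls; inactive means all runs inactive, including signal change in the wrong direction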
# ARNT Alpha ctr-2 – produces AlphaScreen artifacts in ARNT-TACC3 counter-screen | shares compounds with ARNT-TACC3 inh | Dual-tagged His-ARNT PASB-GST AlphaScreen artifact counter-screen | AC50, µM | 45 compounds, 70% hits | AID 720564;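 active means luminescence drop, with half-maximal potency fitted within twice the sample's top valid dose, cut at about 70 µM in these data; inactive means the rest, including signal moving the wrong way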
# A number is an active result; 0 = inactive; ? = inconclusive; - = no result given. Only some compounds are listed: those with a hit (about 3.8% of all), similar ones and a draw of the others.
SMILES,FGF22 binding,SIRT5 inh,FN deposition inh,XiGFP reactiv,ARNT-TACC3 inh,DENV2 CPE,ARNT Alpha ctr-1,others
COCCNC(=O)C[C@@H]1CC[C@H]2[C@@H](COc3ccc(NC(=O)Cc4ccccc4)cc3C(=O)N2C)O1,0,0,0,0,0,0,-,
O=C(N[C@H]1CC[C@@H](CCn2cc(-c3ccccn3)nn2)O[C@H]1CO)c1ccc(F)cc1,0,0,-,0,60.4,0,43.1µM,
COc1cc(OC)c2c(-c3ccccc3)cc(=O)oc2c1C(CCN1CCCCC1)c1ccc(N(C)C)cc1 (configuration not stated),-,-,-,-,44.3,-,12.4µM,
CCCC(=O)Nc1ccc2c(c1)C(=O)N(C)C[C@H](OC)[C@H](C)CN(C(=O)C1CCCC1)[C@H](C)CO2,0,0,0,0,0,0,-,
COc1ccc(CN(C)C[C@H]2OCCCC[C@@H](C)Oc3ccc(NS(=O)(=O)c4cccs4)cc3C(=O)N([C@@H](C)CO)C[C@@H]2C)cc1,0,0,-,0,0,0,-,
CCCC(=O)Nc1ccc2c(c1)C(=O)N(C)[C@H]1CC[C@H](CC(=O)NCCc3ccccc3)O[C@H]1CO2,0,0,-,0,0,0,-,
O=C(N[C@H]1CC[C@@H](CCn2cc(-c3ccccn3)nn2)O[C@@H]1CO)c1ccc(F)cc1,0,0,-,0,112.0,0,44.9µM,
CCOc1cc(/C=N/Nc2ncc(C)c(=O)[nH]2)ccc1O,0,0,0,0,54.4,0,0,
Oc1c(Br)cccc1/C=N/c1ncn[nH]1,0,0,0,0,51.3,0,0,
COc1ccc2c3c([nH]c2c1)[C@H](CO)N(C(=O)CN1CCOCC1)CC31CCN(C(C)=O)CC1,0,-,-,0,-,0,-,
COC(=O)c1ccc(C(=O)O)nc1,0,0,0,0,52.6,0,0,
O=C(N[C@@H]1CC[C@H](CCn2cc(-c3ccccn3)nn2)O[C@H]1CO)c1ccc(F)cc1,0,0,-,0,42.6,0,43.3µM,
CCCCN1C(=O)C(CC(=O)NCc2ccco2)CC(C(=O)N(C)C)=C1C (configuration not stated),0,0,0,0,-,0,-,
Cc1ccccc1N1CC(C(=O)N2CCc3ccccc32)CC1=O (configuration not stated),0,0,-,0,0,0,-,
CCOc1cc2c(C#N)c(N3CCOCC3)nc(N)c2c(N)n1,-,-,-,-,30.1,-,0,
CO[C@H]1CN(C)C(=O)c2cc(NC(=O)C3CCC3)ccc2OC[C@@H](C)N(CC2CCCCC2)C[C@@H]1C,0,0,0,0,0,0,-,
O=C(CSc1n[nH]c(-c2ccccn2)n1)Nc1ccc(Cl)cc1,0,0,0,-,67.7,0,32.2µM,ARNT Alpha ctr-2=11.3
COc1ccc(C(=O)NCC(=O)NCC2COc3ccccc3O2)cc1 (configuration not stated),-,-,0,-,0,-,-,
CO[C@H]1CN(C)C(=O)c2ccc(NC(=O)C3CC3)cc2OC[C@H](C)N(C(=O)c2ccncc2)C[C@H]1C,0,0,0,0,0,0,-,
COc1ccc(NC(=O)N[C@@H]2CC[C@H](CCn3cc(-c4ccccn4)nn3)O[C@@H]2CO)cc1,0,0,0,0,62.8,0,50.5µM,
C[C@H]1CN([C@@H](C)CO)C(=O)c2ccccc2-c2ccccc2CO[C@H]1CN(C)C(=O)Oc1ccccc1,0,0,0,0,0,0,-,
CC(C)(C)NC(=S)N1CCC(C(=O)c2ccc(F)cc2)CC1,0,0,0,0,0,0,-,
C/C(=N\NC(=O)c1cccc2ccccc12)c1ccccn1,0,0,0,0,63,0,29µM,
O=C(Oc1ccc(Cl)c2cccnc12)c1cccnc1,0,0,0,0,69,0,50µM,
O=C(C[C@H]1CC[C@@H]2[C@H](COC[C@@H](O)CN2Cc2cccc(F)c2)O1)NCc1ccncc1,0,0,0,0,0,0,-,
SMILES,FGF22 binding,SIRT5 inh,FN deposition inh,XiGFP reactiv,ARNT-TACC3 inh,DENV2 CPE,ARNT Alpha ctr-1,others
Cc1cc(C)c(S(=O)(=O)N2CCCC2=O)c(C)c1N(C)S(C)(=O)=O,0,0,0,0,9.2,0,0,
O=C(O)c1ncn(Cc2ccccc2)c1C(=O)O,-,-,-,-,61.6,-,0,
O=c1ccc(-c2ccc(S(=O)(=O)Nc3ccc(F)cc3)s2)n[nH]1,0,0,0,0,50.1,0,0,
CCSc1nnc(NC(=O)c2ccccn2)s1,-,-,0,-,52.2,-,30.7µM,
CN(C)S(=O)(=O)c1ccc2c(c1)nc(CCC(=O)O)n2C,-,0,0,0,0,0,-,
CCN1CCN(c2ccc(NC(=O)c3cccc(S(=O)(=O)N4CCCC4)c3)cc2)CC1,0,-,-,0,56,0,0,
N#Cc1ccc(-c2ccc([C@@H]3[C@H]4CN(C(=O)Nc5ccc(F)cc5)CCCCN4[C@H]3CO)cc2)cc1,0,0,-,0,-,0,-,
O=C(Nc1ccc2nc(-c3ccccn3)[nH]c2c1)C1CCCCC1,-,-,0,-,59.5,-,0,
Cc1cc(=O)[nH]c(N/N=C/c2cccs2)n1,-,-,0,0,0,-,-,
O=C1CNC[C@H]2[C@@H](c3ccc(C4=CCCCC4)cc3)[C@@H](CO)N12,-,0,0,0,-,0,-,
COc1ccc(NC(=O)N(C)C[C@@H]2Oc3ccc(NC(=O)C4CCCCC4)cc3CC(=O)N([C@H](C)CO)C[C@H]2C)cc1,0,0,0,0,0,0,-,
CCC(=O)N(CC)C[C@H]1[C@H](c2ccc(-c3ccccc3)cc2)[C@@H](CO)N1C(C)=O,0,0,0,0,0,0,-,
Nc1ncnc(Oc2cccc3cccnc23)c1[N+](=O)[O-],0,0,0,0,51.4,0,0,
C[C@@H]1CN([C@@H](C)CO)C(=O)c2cc(NC(=O)CCC(F)(F)F)ccc2O[C@@H](C)CCCCO[C@@H]1CN(C)S(=O)(=O)c1ccccc1,0,0,-,0,0,0,-,
COCC(=O)N1C[C@H](C)[C@@H](OC)CN(C)C(=O)c2cc(NC(=O)C3CCC3)ccc2OC[C@@H]1C,0,0,0,0,0,0,-,
c1ccc(-c2nc(-c3ccncc3)n[nH]2)nc1,0,0,0,0,70,0,23µM,ARNT Alpha ctr-2=5.1
CC(C)C(=O)NC(c1ccco1)c1cc(Cl)c2cccnc2c1O (configuration not stated),-,-,-,-,-,-,-,ARNT Alpha ctr-2=43
